Source: PubChem
CAL PDZ FP-1 = human CAL PDZ-peptide interaction inhibition; Q9HD26; purified CAL PDZ, TMR-peptide fluorescence polarization, 1 h; inhibition, % at 20 µM; 0.02% of 330,000 active;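 active means highest replicate inhibition of at least 40%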;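 further: plate controls were DMSO neutral control wells for no effect and unlabeled competitor peptide control wells for full effect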
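Assay system – tagged CAL PDZ protein CerCALP, purified · Timing – 1 h at RT · Compound – single point, 20 µM · Measured by – fluorescence polarization from S- and P-plane intensities, G-factor corrected · Evaluation – inhibition from polarization loss · Probe or stimulus – TMR reporter peptide T*-PRC34 · Buffer or medium – pH 7.4 phosphate-saline buffer, reducing agent, detergent, IgG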
CAL PDZ FP-2 = CAL PDZ (human) peptide binding inhibition | AID 602252 | inhibition, % at 24.9 µM | 0.92% of 300,000 active | purified CAL PDZ, TMR-peptide fluorescence polarization, 1 h | Q9HD26;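 active means mean inhibition of at least 30% with at least half of replicates also reaching 30%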;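 further: 0% = DMSO neutral control and 100% = excess unlabeled competitor peptide PRC23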
DDE Tn6 FP inh = DD(E)-Tn6 binding inhibition, primary FP screen; inhibition, % at 8.3 µM; 0.21% of 370,000 active; Fibrin DD(E) TRITC-Tn6 fluorescence polarization displacement; P02675;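 active means inhibition above a per-campaign cutoff: mean of compounds within control limits plus 3 SD, cut at about 15% in these data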;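 further: 0% = median of all compound wells on the plate and 100% = blocking peptide control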
ARNT-TACC3 inh = disrupts binding between human ARNT and TACC3; AlphaScreen His-ARNT PAS-B/GST-TACC3 binding, luminescence; TACC3 fragment carries E629A point mutation; inhibition, % at 9.99 µM; 0.66% of 390,000 active;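 active means mean inhibition of replicates at least 50% and at least half of replicates each reaching 50%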;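 further: 0% = complete ARNT plus TACC3 wells and 100% = ARNT alone without TACC3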
DDE Tn7 FP inh = inhibitors of Tn7 peptide binding to human fibrin DD(E). P02675. FP displacement of FITC-Tn7 peptide from fibrin DD(E); 0% = median of compound wells per plate. inhibition, % at 8.3 µM. 0.13% of 370,000 active. AID 720508;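 active means inhibition above the mean of compounds falling within the control limits plus 3 SD of them, cut at about 14% in these data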;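 further: 0% = plate median of compound wells and 100% = 10 µM Aha-Tn7 peptide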
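System: human fibrin DD(E); quantity: Fibrin-DD(E) at 2 µM final; also added: fluorescent Tn7 probe at 0.1 µM; compound dosing: single nominal test concentration of 8.3 µM per compound; schedule: 10 min preincubation, 3 h with tracer, room temperature; detection: fluorescence polarization of the labelled Tn7 tracer; repeats: one replicate per compound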
GRK2 aptamer HTS = blocks RNA aptamer binding to human GRK2. inhibition of aptamer binding, % at 10 µM. bead flow cytometry, FAM-aptamer displacement from GRK2. 0.59% of 330,000 active. AID 488847;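 active means inhibition of aptamer binding above 40%, roughly 3 SD of noise, on plates passing a quality check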;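 further: median bead fluorescence of bound FAM aptamer so fluorescent compounds give negative values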
Target sequence (P25098 whole entry, looked up): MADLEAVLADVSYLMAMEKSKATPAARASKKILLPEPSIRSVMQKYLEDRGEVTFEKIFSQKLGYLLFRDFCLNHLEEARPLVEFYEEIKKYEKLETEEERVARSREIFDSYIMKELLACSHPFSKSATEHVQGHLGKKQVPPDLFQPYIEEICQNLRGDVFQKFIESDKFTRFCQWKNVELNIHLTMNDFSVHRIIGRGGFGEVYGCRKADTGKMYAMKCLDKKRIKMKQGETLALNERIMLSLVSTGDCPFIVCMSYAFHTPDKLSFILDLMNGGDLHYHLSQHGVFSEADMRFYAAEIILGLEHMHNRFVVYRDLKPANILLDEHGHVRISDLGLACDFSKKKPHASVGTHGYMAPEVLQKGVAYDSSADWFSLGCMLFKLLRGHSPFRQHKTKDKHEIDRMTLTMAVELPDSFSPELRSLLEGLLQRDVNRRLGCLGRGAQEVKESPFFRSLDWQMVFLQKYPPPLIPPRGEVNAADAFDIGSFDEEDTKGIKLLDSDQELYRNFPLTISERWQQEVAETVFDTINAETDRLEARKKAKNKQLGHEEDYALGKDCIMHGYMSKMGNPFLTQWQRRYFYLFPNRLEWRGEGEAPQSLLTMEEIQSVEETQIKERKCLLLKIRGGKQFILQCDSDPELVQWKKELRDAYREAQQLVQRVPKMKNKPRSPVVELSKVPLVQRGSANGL
* marks the source's active call; other numbers are inactive results; · = not tested or not shown; + = active, no number. This is a sample that favours compounds with a hit; in the whole collection about 1.8% have one here.

SMILES	CAL PDZ FP-1	CAL PDZ FP-2	DDE Tn6 FP inh	ARNT-TACC3 inh	DDE Tn7 FP inh	GRK2 aptamer HTS
O=C(NNC(=O)c1ccccn1)c1ccc(OC(F)F)cc1	2	-3	-1	71*	-1	0
Cc1cccc(-c2ccc3c(c2)C2CC3CCN2Cc2ccc3c(c2)OCO3)c1 (stereo not given)	1	-2	7	1	6	·
CCC(=O)N1[C@H](CO)[C@@H](c2ccc(-c3cccc(F)c3)cc2)[C@@H]1CN(C)C(C)=O	·	·	·	-6	·	·
CNC(=O)NC(=O)Cn1nc2n(c1=O)-c1ccccc1SC2	0	53*	-2	-1	-1	0
O=C(c1ccccn1)N1CC=C(c2ccccc2)CC1	-1	194*	-2	3	-1	·
Nn1c(SCc2ccccn2)nncc1=O	-2	-4	-7	56*	0	2
Cc1cc(N=Cc2c(O)n(-c3ccc4c(c3)OCO4)c(=O)c3ccccc23)ccn1	-1	35*	1	3	-1	0
COc1ccc(C(=O)NCCC(C)C)cc1S(=O)(=O)N1CCOCC1	-1	2	-1	-11	3	0
C[C@H]1CN([C@@H](C)CO)C(=O)c2cccc(NC(=O)NC3CCCCC3)c2O[C@H]1CN(C)C(=O)Nc1cccc2ccccc12	·	·	·	26	·	·
Oc1[nH]c2ccccc2c1N=Nc1nncc2ccccc12	0	52*	11	3	3	4
O=c1ccc2cc3c([nH]c4ccc(Br)cc43)oc-2c1O	48*	5	-18	17	-15	5
NC(=S)NN=C1CCC2(CCCCC2)CC1	0	·	2	·	-2	·
CN1CCN(c2ccc(S(=O)(=O)N3CCOCC3)cc2NC(=O)C2CCCCC2)CC1	0	11	-2	-1	0	·
CC(C)Oc1ccc(C2CC(=O)N(c3cccc(/C=C/C(=O)O)c3)C2=O)cc1 (stereo not given)	-1	-2	2	+	4	3
CC1CCCCC12NC(=O)N(CC(=O)OCc1ccccc1F)C2=O (stereo not given)	-2	-4	-2	9	9	30
O=C1NC(c2ccc(Br)cc2)Nc2sc3c(c21)CCC3 (stereo not given)	-1	-3	1	6	-4	4
Cc1cc(SCc2ccc(Cl)cc2)nc(=O)[nH]1	-1	-4	-1	-1	6	5
O=C(Cn1cc(COc2ccc3ccc(=O)oc3c2)nn1)c1ccc(O)cc1	-1	30*	1	-3	2	·
O=C(c1ccc(F)cc1F)N1CCN(S(=O)(=O)c2ccc3c(c2)OCCO3)CC1	-1	31*	8	-2	1	0
CC(C)c1[nH]nc2c1C(c1ccccc1)N(Cc1ccccc1)C2=O (stereo not given)	·	·	-5	·	-4	·
COc1ccc2c(CC(=O)OCC(=O)Nc3cccc(S(N)(=O)=O)c3)coc2c1	-1	50*	3	23	-4	0
O/N=C/c1ccc2cccc(O)c2n1	-2	-2	-3	57*	-3	2
COc1cc2c(cc1OC)C(C)=NCC2	1	0	19*	12	5	0
C=C1c2cccc(O)c2C(O)=C2C(=O)[C@]3(O)C(O)=C(C(N)=O)C(=O)[C@@H](N(C)C)[C@@H]3[C@@H](O)[C@H]12	1	11	-5	61*	2	0
Cc1cc(=O)[nH]c2c(N=Nc3ccc(O)cc3)c(N)nn12	-1	0	-7	47*	-4	·
SMILES	CAL PDZ FP-1	CAL PDZ FP-2	DDE Tn6 FP inh	ARNT-TACC3 inh	DDE Tn7 FP inh	GRK2 aptamer HTS
COCCNC(=O)c1ccc(S(=O)(=O)N2CCCc3ccccc32)cc1	0	59*	1	·	1	3
Cc1c(NS(=O)(=O)c2ccccc2)c(=O)n(-c2ccccc2)n1C	0	0	1	-8	-4	2
O=C(COc1ccc(Cl)c2cccnc12)N1CCOCC1	0	115*	-2	·	-1	0
COC(=O)c1cn(NC(=O)Cc2cccc(OC)c2)c(=O)c2ccccc12	-1	34*	-9	-3	5	2
CCOC(=O)COc1coc(CN2CCN(c3ccc(F)cc3)CC2)cc1=O	-1	41*	-2	-2	0	1
Cc1[nH]n(-c2ccccc2)c(=O)c1C(C[N+](=O)[O-])c1ccccc1Cl (stereo not given)	-1	0	7	33	-1	4
C=CCN(c1ccccc1OC)S(=O)(=O)c1cccc(C(=O)Nc2nnc(C3CC3)s2)c1	-1	40*	-8	2	4	1
CO[C@@H]1CN(C)C(=O)c2cc(NC(C)=O)ccc2OC[C@H](C)N(C(=O)c2ccncc2)C[C@@H]1C	·	·	·	-4	·	·
CCNc1nc(NCC)nc(OCCOC(=O)Nc2ccccc2)n1	-1	·	-2	8	3	·
Cc1ccc2nc(Cl)cc(=O)n2c1	0	-2	9	-11	1	·
CN1C(=O)c2cc(NS(C)(=O)=O)ccc2OC[C@@H]2O[C@@H](CC(=O)NCc3ccccc3)CC[C@H]21	·	·	·	-10	·	·
c1cncc(CSc2ccc(-c3ccc4c(c3)OCO4)nn2)c1	-2	46*	1	3	-7	0
CC(C)(C)N(Cc1nc(-c2ccccc2)no1)C(=O)c1ccc2c(c1)OCO2	-1	65*	-4	-2	-3	0
CCC(=O)N1C[C@@H](C)[C@@H](OC)CN(C)C(=O)c2cc(NC(=O)COC)ccc2OC[C@@H]1C	·	·	·	-2	·	·
Cc1ccc(-c2ccc3c(c2)O[C@H](CN(C)Cc2ccc(C(=O)O)cc2)[C@H](C)CN([C@@H](C)CO)S3(=O)=O)cc1	·	·	·	3	·	·
CCNC(=S)NNC(=O)c1ccccn1	0	-2	-1	67*	-6	2
CCCNC(=O)Nc1ccc2c(c1)C(=O)N(C)C[C@H](OC)[C@H](C)CN(C(=O)C1CCCCC1)[C@@H](C)CO2	·	·	·	-5	·	·
COc1cccc(NC(=O)CN(C)CC(=O)Nc2cccc(C(F)(F)F)c2)c1	-1	-18	2	-7	5	0
Cc1cccc(C(=O)Nc2cccc(NC(=O)c3ccccc3)c2)c1	-3	-4	-5	-5	-7	0
Cc1ccccc1C(=O)OC(C)CN1CCN(C)CC1 (stereo not given)	9	116*	2	-4	0	0
CSc1cc(-c2ccccc2)n(C)c(=O)c1C#N	-3	-3	-3	-7	3	0
CC(C)CCNC(=O)NC(=O)COC(=O)/C=C/c1cccc([N+](=O)[O-])c1	6	37*	5	3	8	0
Cc1ccc(S(=O)(=O)N(C)C[C@H]2Oc3ncc(C#CC4(O)CCCC4)cc3C(=O)N([C@H](C)CO)C[C@H]2C)cc1	·	·	·	-7	·	·
